Experimental findings from ChEMBL document CHEMBL1806413, “New C-23 modified of silybin and 2,3-dehydrosilybin: synthesis and preliminary evaluation of antioxidant properties” (Bioorg Med Chem Lett, 2011) are described below.

Molecules are shown by their SMILES. Active and inactive are the calls of the source. The rule behind the calls is not given here.

Data set [1] has as its system Rat1. As to the kind of experiment: Antioxidant activity in rat immortalized Rat1 cells assessed as inhibition of hydrogen peroxide-induced reactive oxygen species production by measuring conversion of 2',7'-dichlorofluorescin diacetate into 2',7'-dichlorofluorescein at 30 uM treated 48 hrs before H2O2 challenge measured after 15 mins by fluorescence assay. It counts as functional, cell-based. A digest of the protocol:
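Immortalized rat fibroblasts pre-treated 48 h with compound (30 μM), then exposed to 100 μM H2O2 for 15 min; intracellular ROS read as DCF fluorescence from DCFH-DA oxidation. Basal (no H2O2) levels also measured. Values expressed as % of fluorescence in untreated control cells (set at 100).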

For data set [2], the system named is Rat1. As to the kind of experiment: Cytotoxicity against rat immortalized Rat1 cells after 48 hrs by MTT assay. It counts as cell-based. Conditions: for IC50: Rattus norvegicus, Rat1, 48 h; for Activity: rat, rat1, 48 h.
For data set [3], the system named is Rat1. Kind of data set: Cytotoxicity against rat immortalized Rat1 cells assessed as reduction of cell viability at 30 uM after 48 hrs by MTT assay. The data set is classed as cell-based. Conditions: rat1, 48 h. A digest of the protocol: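 Exponentially growing rat fibroblasts given compound at 30 μM; viability assessed by MTT test after 48 h.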

For `COc1cc(C2Oc3cc(-c4oc5cc(O)cc(O)c5c(=O)c4O)ccc3OC2CO)ccc1O` (mixture of isomers) [DEHYDROSILYLBIN], the inhibition result with Rat1 [1] was “Active”. For the same molecule, in the data set with Rat1 [2], inhibition was half-maximal at 155 µM (IC50) and the Activity result was “Dose-dependent effect”. For the same molecule, the Activity result with Rat1 [3] is given as “Non-toxic”.

Regarding `COc1cc(C2Oc3cc([C@H]4Oc5cc(O)cc(O)c5C(=O)[C@@H]4O)ccc3OC2CO)ccc1O` (mixture of isomers) [SILIBININ], the inhibition entry in the data set on Rat1 [1] is “Active”. Besides, in the data set on Rat1 [2], half-maximal inhibition (IC50) was put at 162 µM and the Activity entry is on record as “Dose-dependent effect”. In the data set with Rat1 [3], the Activity entry was “Non-toxic”.
